Measurements: ChEMBL document CHEMBL4513216, “Probing the Open Global Health Chemical Diversity Library for Multistage-Active Starting Points for Next-Generation Antimalarials” (ACS Infect Dis, 2020)

Assay: Toxicity liver stage against HepG2, at 10uM
Assay type: cell-based
Parameters: test concentration 10 uM, cell line HepG2-A16-CD81EGFP
Details: human, HepG2-A16-CD81EGFP cells; read-out: INHIBITION
How it was run: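 Uninfected HepG2-A16-CD81EGFP cells, 3 × 10^3 per well, 1536-well, plated on prespotted compound at 10 μM final, parasite-free screening media added to match infected plates; puromycin 10 μM positive, DMSO 0.5% negative; run in parallel with 48 h PbLuc assay at 37 °C, 5% CO2; viability by CellTiter-Glo luminescence, normalized to controls.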

Question: Which cytotoxicity at 10 µM does the source give for `O=C(c1cc(-c2ccc(O)cc2)n[nH]1)N1CCCC1c1cccnc1` (stereo not given) here?
Answer: -4.09%

Question: With `C[C@@H]1CN(S(=O)(=O)c2ccc(F)cc2Cl)C[C@]1(C)O` as the molecule, how does the cytotoxicity at 10 µM read?
Answer: -2.83%

Question: For `O=C(NCc1ccc(CO)cc1)C1CCOc2ccccc2C1` (stereo not given), which cytotoxicity at 10 µM is on record?
Answer: -3.54%

Question: For `Cn1c(CN2CCCC2)nnc1C1CCCN(C(=O)N2CCOCC2)C1` (stereo not given), which cytotoxicity at 10 µM is on record?
Answer: -0.193%

Question: Which cytotoxicity at 10 µM does the source give for `Cc1nc2c(c(NCC(=O)NC(C)C)n1)Cc1ccccc1OC2` here?
Answer: 4.81%

Question: With `Cn1cc(CN2CCOC(CCNC(=O)c3ccsc3)C2)cn1` (stereo not given) as the molecule, how does the cytotoxicity at 10 µM read?
Answer: 2.72%

Question: With `CC[C@@H](CO)NC(=O)c1cccc(CCC(C)(C)O)c1` as the molecule, how does the cytotoxicity at 10 µM read?
Answer: -3.33%

Question: Which cytotoxicity at 10 µM does the source give for `COc1ccc(CN2CCC3(CCCN(C)C3=O)C2)c(OC)c1C` (stereo not given) here?
Answer: -0.409%

Question: Which cytotoxicity at 10 µM does the source give for `O=S(=O)(CC1CC1)c1ncc(CN2CCSCC2)n1CC1CCCO1` (stereo not given) here?
Answer: -1.07%

Question: With `CCCc1cc(NCc2ccc(CO)cc2)n2nccc2n1` as the molecule, how does the cytotoxicity at 10 µM read?
Answer: -14.1%

Question: With `COc1ccc(Cc2ncc3c(n2)CN(C(=O)CN(C)C)C3)cc1` as the molecule, how does the cytotoxicity at 10 µM read?
Answer: -1.28%

Question: Which cytotoxicity at 10 µM does the source give for `CC(C)c1cc(C2CCCN2C(=O)CN2C(=O)CCNC2=O)no1` (stereo not given) here?
Answer: 18.8%

Question: For `COc1ccc(OC2CCN(C(=O)CCc3n[nH]c(N)n3)CC2)cc1`, which cytotoxicity at 10 µM is on record?
Answer: 1.43%

Question: With `O=C(NCCc1cc(=O)[nH]cn1)c1[nH]nc2c1CCCC2` as the molecule, how does the cytotoxicity at 10 µM read?
Answer: 2.22%

Question: For `COCCOCC(=O)N(Cc1cccc(C)c1)C(C)C`, which cytotoxicity at 10 µM is on record?
Answer: -12.4%

Question: With `CN1CCN(C2CCN(CCOc3cccc(F)c3)CC2)C1=O` as the molecule, how does the cytotoxicity at 10 µM read?
Answer: -2.45%

Question: For `CN(C(=O)C1CCCC1)C(c1cccc(F)c1)c1ccccn1` (stereo not given), which cytotoxicity at 10 µM is on record?
Answer: 6.07%

Question: With `O=C(CS(=O)(=O)Cc1ccccc1)NC1CCCCNC1=O` (stereo not given) as the molecule, how does the cytotoxicity at 10 µM read?
Answer: -1.46%

Question: For `CC(C)c1nnc2n1CCN(CCC(=O)Nc1sccc1C#N)C2`, which cytotoxicity at 10 µM is on record?
Answer: -25.8%

Question: For `CC(C)c1n[nH]c(C2CN(C(=O)c3cn4ccccc4n3)CCO2)n1` (stereo not given), which cytotoxicity at 10 µM is on record?
Answer: 0.153%

Question: For `Cc1nc(C)n(CC2CN(Cc3ccccc3C#N)CCO2)n1` (stereo not given), which cytotoxicity at 10 µM is on record?
Answer: -8.8%

Question: Which cytotoxicity at 10 µM does the source give for `O=C(c1cc(-c2cccs2)on1)N1CCCCC1Cn1cccn1` (stereo not given) here?
Answer: -2.93%

Question: For `CCc1ccc(S(=O)(=O)Nc2ccc(F)cc2C(=O)O)s1`, which cytotoxicity at 10 µM is on record?
Answer: 3.69%

Question: For `CC(C)c1ncncc1C(=O)N1CCN(Cc2ccccn2)CC1`, which cytotoxicity at 10 µM is on record?
Answer: -2.87%

Question: Which cytotoxicity at 10 µM does the source give for `CCc1nc(C2CCCN2C(=O)Cc2cccs2)no1` (stereo not given) here?
Answer: -7.85%

Question: Which cytotoxicity at 10 µM does the source give for `CN(Cc1noc(C2CC2)n1)C1CCN(Cc2ccccc2C#N)C1` (stereo not given) here?
Answer: -7.8%

Question: For `COc1ccc(-c2nc(CN3CCc4cncnc4C3)no2)cc1`, which cytotoxicity at 10 µM is on record?
Answer: -3.92%

Question: With `CC(O)CN1CCN(Cc2csc(-c3cnn(C)c3)n2)CC1` (stereo not given) as the molecule, how does the cytotoxicity at 10 µM read?
Answer: -4.1%

Question: Which cytotoxicity at 10 µM does the source give for `CCC1CN(CC(=O)N2CCCC2)CCN1CCOC` (stereo not given) here?
Answer: -4.22%

Question: Which cytotoxicity at 10 µM does the source give for `O=C(CN1CCc2c(ncn2C2CC2)C1)NC1CCOCC1` here?
Answer: -13.4%

Question: With `CCc1nc(C2CCCN(C(=O)c3ccc4[nH]cnc4c3)C2)no1` (stereo not given) as the molecule, how does the cytotoxicity at 10 µM read?
Answer: 1.48%

Question: For `COc1c(C2CCCN2C(=O)c2cnccn2)c(C)nn1C` (stereo not given), which cytotoxicity at 10 µM is on record?
Answer: 0.501%

Question: For `c1cnnc(N2CCCC(NCc3ccc(-n4cncn4)cc3)C2)c1` (stereo not given), which cytotoxicity at 10 µM is on record?
Answer: -3.14%

Question: For `CC(C)c1nnc2n1CCN(C(=O)c1cccc(OCC(N)=O)c1)C2`, which cytotoxicity at 10 µM is on record?
Answer: -4.38%

Question: For `Cc1nc(C)n(CC2CCCN2Cc2ccccn2)n1` (stereo not given), which cytotoxicity at 10 µM is on record?
Answer: -0.186%

Question: With `Cc1nc(CN2CCCC2Cn2cncn2)nc2ccccc12` (stereo not given) as the molecule, how does the cytotoxicity at 10 µM read?
Answer: -1.63%

Question: Which cytotoxicity at 10 µM does the source give for `CN(Cc1nc2c(cnn2C)c(=O)[nH]1)Cc1ccccc1Cl` here?
Answer: -5.82%

Question: With `CCc1n[nH]c(C2CN(C(=O)c3cnc[nH]3)CCO2)n1` (stereo not given) as the molecule, how does the cytotoxicity at 10 µM read?
Answer: -0.481%

Question: Which cytotoxicity at 10 µM does the source give for `N#Cc1cccnc1OC1CCNCC1` here?
Answer: -8.99%

Question: With `O=C(NCc1cncc2c1CCN(Cc1ccoc1)C2)C1CC1` as the molecule, how does the cytotoxicity at 10 µM read?
Answer: 4.03%

Question: With `Cc1cccc(CN2CC[C@@H]3[C@@H]2CCN3C(=O)c2ccoc2C)n1` as the molecule, how does the cytotoxicity at 10 µM read?
Answer: -3.99%

Question: Which cytotoxicity at 10 µM does the source give for `O=C1CC[C@H]2[C@H](CCN2C(=O)C2CCCO2)N1Cc1cccnc1` (stereo not given in full) here?
Answer: -8.6%

Question: Which cytotoxicity at 10 µM does the source give for `CCOC(=O)[C@]12CCCN(Cc3nccs3)C[C@H]1CN(S(C)(=O)=O)C2` here?
Answer: -5.79%

Question: With `COc1ncccc1CN1C[C@@H]2COC[C@]2(CNS(C)(=O)=O)C1` as the molecule, how does the cytotoxicity at 10 µM read?
Answer: 8.01%

Question: With `O=C([C@H]1C[C@H]2OCC[C@H]2N(Cc2ccccn2)C1)N1CCCCO1` as the molecule, how does the cytotoxicity at 10 µM read?
Answer: -73.3%

Question: With `Cc1cnc(N2CC[C@@H]3O[C@H](COCc4ccccn4)CC[C@@H]32)nc1` as the molecule, how does the cytotoxicity at 10 µM read?
Answer: -76.3%

Question: With `O=C1[C@H]2CN(CC3CCOCC3)C[C@H]2CN1c1ccsc1` as the molecule, how does the cytotoxicity at 10 µM read?
Answer: 8.52%

Question: With `COCC(=O)N1CCCC2(COCCN(CCN(C)C)C2)C1` (stereo not given) as the molecule, how does the cytotoxicity at 10 µM read?
Answer: 8.76%

Question: Which cytotoxicity at 10 µM does the source give for `O=C(C1CCCO1)N1CCC2(CC1)COCCN(Cc1ccncc1)C2` (stereo not given) here?
Answer: -81.1%

Question: For `FC(F)(F)c1ccnc(N2C[C@H]3CCN(c4cccnc4)C[C@H]3C2)n1`, which cytotoxicity at 10 µM is on record?
Answer: 6.88%

Question: Which cytotoxicity at 10 µM does the source give for `CN(C)CCO[C@@H]1CC[C@H]2[C@H]1OCCN2C(=O)CCc1ccccc1` here?
Answer: -6.69%

Question: For `OC(CN1CCN(Cc2cc(F)cc(F)c2)CC1)C1CC1` (stereo not given), which cytotoxicity at 10 µM is on record?
Answer: 11.5%

Question: Which cytotoxicity at 10 µM does the source give for `c1cnc(N2CCC3(CCN(CC4CCOCC4)CC3)C2)nc1` here?
Answer: 1.29%

Question: With `CC(C)N1[C@H](Cn2cncn2)C[C@@H]2CNCC[C@@H]21` as the molecule, how does the cytotoxicity at 10 µM read?
Answer: 1.9%

Question: With `Cc1ccccc1CNC(=O)N1C[C@@H]2C[C@H](C(=O)N(C)C)[C@H](C1)O2` as the molecule, how does the cytotoxicity at 10 µM read?
Answer: 5.44%
